# Published values of several laboratories.
# Target: Cyclin-dependent kinase 13 (CDK13, Homo sapiens, UniProt Q14004)
SMILES,test,setting,remaining binding [%]
O=C(NCC1CCOCC1)c1n[nH]cc1NC(=O)c1c(F)cccc1F,"binding, competition with immobilised ligand",1 µM,66
O=C(c1ccc(Nc2ncc(Cl)c(-c3ccc(Cl)s3)n2)cc1)N1CCC(N2CCCC2)CC1,"binding, competition with immobilised ligand",1 µM,18
CC(=O)C1=C(C)N(c2cccc(C(F)(F)F)c2)C(=O)N[C@@H]1c1ccc(C#N)nc1,"cell-free assay, competition with immobilised ligand",1 µM,100
CNC(=O)[C@@H]1CC[C@@H](n2c(-c3ccc4cnccc4c3)nc3ccc(C(=O)NCc4cccc(C(N)=O)c4)cc32)C1,"binding, competition with immobilised ligand",1 µM,100
Cc1c[nH]c2nccc(Oc3c(F)cc(Nc4cc(Cl)nc(N)n4)cc3F)c12,"cell-free assay, competition with immobilised ligand",0.1 µM,73
c1cnn2ncc(-c3ccnc(N4CCC45COC5)n3)c2c1,binding,1 µM,87
O=C(NCCCN1CCOCC1)c1ccc(Nc2ncc(Cl)c(-c3ccc(Cl)s3)n2)cc1,"binding, competition with immobilised ligand",1 µM,34
CN(C)c1nccc(-c2cnn3ncccc23)n1,binding,1 µM,84
COc1cnc(Nc2cccc(S(N)(=O)=O)c2)nc1N1CCN(c2ccccc2)C(=O)C1,"binding, competition with immobilised ligand",1 µM,94
C[C@H]1CCN(c2nccc(-c3cnn4ncccc34)n2)C1,binding,1 µM,84
CC(=O)c1c(NS(C)(=O)=O)c2cc(-c3ccc(Cl)cc3)c(-c3ccc(Cl)cc3Cl)nc2n(C)c1=O,"cell-free assay, competition with immobilised ligand",1 µM,96
Nc1ncc2c(n1)-c1c([nH]c3ccc(C#CC4CC4)cc13)CCCC2,"binding, competition with immobilised ligand",1 µM,84
COc1ccnn2ncc(-c3ccnc(N(C)C)n3)c12,binding,1 µM,69
O=C(NCCCN1CCOCC1)c1ccc(Nc2nccc(-c3cc4ccccc4s3)n2)cc1,"binding, competition with immobilised ligand",1 µM,68
O=C(Nc1cccnn1)N1CCC(=Cc2cccc(Oc3ccc(C(F)(F)F)cn3)c2)CC1,"cell-free assay, competition with immobilised ligand",1 µM,100
N[C@@H]1CCN(c2nccc(-c3cnn4ncccc34)n2)C1,binding,1 µM,54
CCCCN(CCCC)C(=O)CN1C[C@H](c2cc(OC)c3c(c2)OCO3)[C@@H](C(=O)O)[C@@H]1CC(C)(C)CCC,"cell-free assay, competition with immobilised ligand",1 µM,52.5
COc1ncc2cc3ccccc3nc2c1C#N,"cell-free assay, competition with immobilised ligand",5 µM,92
